Test results taken from ChEMBL document CHEMBL1123695, “Synthesis and 3'-substituent effects of some 7 alpha-methoxy-1-oxacephems on antibacterial activity and alkaline hydrolysis rates” (1987).
In brackets after ≈: the same amount, converted by molar mass.

Key:
Assay type in all cases: functional
[1] = tested on: Escherichia coli; experiment: Antibacterial activity against Escherichia coli (H) a sensitive gram-negative bacteria
Method in brief: (§1)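 Agar dilution on sensitivity test agar containing serial twofold antibiotic dilutions. Overnight tryptosoy broth cultures were diluted in the same broth to about 10^6 cells/mL, and one loopful was applied with an inoculating device. Plates were incubated at 37 °C for 18-20 h. MIC was taken as the lowest concentration inhibiting visible growth, in micrograms per milliliter.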

[2] = tested on: Escherichia coli; experiment: Antibacterial activity against Escherichia coli (EC-14) a sensitive gram-negative bacteria; method in brief: as §1
[3] = tested on: Escherichia coli; experiment: Antibacterial activity against Escherichia coli (NIHJ JC-2) a sensitive gram-negative bacteria; method in brief: as §1
[4] = tested on: Bacteria; experiment: Geometric mean of the four MIC's of different sensitive gram negative bacteria expressed
[5] = tested on: Klebsiella pneumoniae; experiment: Antibacterial activity against Kleb. pneumoniae (SRL-1) a sensitive gram-negative bacteria; method in brief: as §1
[6] = tested on: Bacteria; experiment: Geometric mean of the four MIC's of different sensitive gram negative bacteria.

| SMILES | MIC [1] [µg/mL] | MIC [2] [µg/mL] | MIC [3] [µg/mL] | Geometric mean [4] [µM] | MIC [5] [µg/mL] | Geometric mean [6] [µM] |
| --- | --- | --- | --- | --- | --- | --- |
| CO[C@@]1(NC(=O)Cc2ccccc2)C(=O)N2C(C(=O)[O-])=C(CSC)CO[C@@H]21.[Na+] | 50 | 200 | > 400 | 406 | 100 | – |
| CO[C@@]1(NC(=O)Cc2ccccc2)C(=O)N2C(C(=O)[O-])=C(CSc3nnnn3C)CO[C@@H]21.[Na+] | 0.1 | 0.39 | 0.78 | 0.684 | 0.39 | – |
| CO[C@@]1(NC(=O)Cc2ccccc2)C(=O)N2C(C(=O)[O-])=C(C)CO[C@@H]21.[Na+] | 100 | 100 | 200 | – | 100 | 323 |
| CO[C@@]1(NC(=O)Cc2ccccc2)C(=O)N2C(C(=O)[O-])=C(COC(C)=O)CO[C@@H]21.[Na+] | 0.78 | 3.13 | 3.13 | 4.36 | 1.56 | – |
| CO[C@@]1(NC(=O)Cc2ccccc2)C(=O)N2C(C(=O)[O-])=C(COC(N)=O)COC21.[Na+] (stereo not given in full) | 0.78 | 0.78 | 3.13 | 3.66 | 3.13 | – |
| CO[C@@]1(NC(=O)Cc2ccccc2)C(=O)N2C(C(=O)[O-])=C(CC#N)CO[C@@H]21.[Na+] | 12.5 | 25 | 50 | 63.6 | 25 | – |
| COCC1=C(C(=O)[O-])N2C(=O)[C@](NC(=O)Cc3ccccc3)(OC)[C@H]2OC1.[Na+] | 25 | 100 | 200 | 178 | 50 | – |
| CO[C@@]1(NC(=O)Cc2ccccc2)C(=O)N2C(C(=O)[O-])=C(C[n+]3ccccc3)COC21 (stereo not given in full) | 12.5 (≈ 29.5 µM) | 12.5 (≈ 29.5 µM) | 12.5 (≈ 29.5 µM) | 29.5 | 12.5 (≈ 29.5 µM) | – |
| CO[C@@]1(NC(=O)Cc2ccccc2)C(=O)N2C(C(=O)[O-])=C(CO)CO[C@@H]21.[Na+] | 25 | 50 | 100 | 130 | 50 | – |
